hERG protect: compounds protecting human hERG from proarrhythmic drug block; activation (rescue from dofetilide block), less the hit threshold, % at 10 µM; actives 0.51% (n = 310,000); Q12809; CHO-hERG, FluxOR thallium flux, dofetilide IC70 present;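 active = activation above the mean of controls blocked by dofetilide plus 5 SD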;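 also: thallium influx through hERG after potassium depolarization seen as dye fluorescence rise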
KCNK9 inh: human KCNK9 channel inhibition. HEK293 KCNK9, FluxOR thallium flux fluorescence; active compounds read low. actives 1.2% (n = 310,000). B-score at 10 µM. Q9NPC2. AID 488922;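 active = ratio B-score over 3 SD below the library mean, with starting fluorescence within 5 SD of its mean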;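 also: negative B-score means less thallium flux so channel inhibition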
KCNK3 block: human KCNK3 channel inhibition, primary screen. B-score at 10 µM. O14649. actives 0.84% (n = 340,000). CHO-KCNK3 thallium flux, FluxOR fluorescence; active compounds read low;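 active = B-score under library mean minus 4 SD, starting fluorescence ratio at most library mean plus 5 SD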;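 also: more negative B-score means stronger inhibition of thallium flux through KCNK3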
KCNQ1 act: potentiates or activates the human KCNQ1 potassium channel. AID 2648. P51787. actives 0.35% (n = 310,000). CHO-K1 KCNQ1, thallium flux FluxOR fluorescence; active compounds read high. B-score at 10 µM;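 active = fluorescence ratio B-score, a plate-corrected score, at least three library SD, with initial intensity B-score within 5 SD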
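Material: CHO-K1 cells stably expressing KCNQ1. Medium: assay buffer for compound exposure, DMSO matched across wells. Reagent: K+/Tl+ depolarizing stimulus. Compound dosing: single-concentration screen. Times: 37 °C overnight plating, 90-min dark dye load, 20-min compound pretreatment. Technique: FluxOR Tl+ flux fluorescence.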
KCNQ1 block: inhibitors of human KCNQ1 potassium channel. CHO-K1 KCNQ1, FluxOR thallium flux fluorescence; active compounds read high. B-score at 10 µM. actives 1.3% (n = 310,000). AID 2642;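 active = compounds whose thallium flux B-score, printed positive for inhibition, exceeds three library SD while starting fluorescence stays within three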;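 also: channel opened by potassium depolarization with thallium stimulus after 20 min compound exposure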
KCNQ1 block val: human KCNQ1 channel inhibition, validation assay; shares compounds with KCNQ1 block; KCNQ1 cell line, FluxOR thallium flux fluorescence; inhibition, % at 10 µM; actives 93% (n = 1,600); AID 588353;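 active = primary screen active, with duplicate mean exceeding buffer control mean plus 3 SD of buffer wells, cut at about 28% in these data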
CHO KCNQ1 ctr: activity in parental CHO cells lacking KCNQ1; fluorescence ratio (Tl flux) at 10 µM; actives 21% (n = 1,600); shares compounds with KCNQ1 block; parental CHO-K1, FluxOR thallium flux fluorescence ratio; active compounds read low; zero means no signal rise above baseline; AID 588366;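 active = mean of duplicate thallium-flux fluorescence ratios in parental host cells more than 5 SD below the buffer control mean, cut at about 0.38 in these data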;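 also: ratio is peak minus minimum fluorescence divided by baseline fluorescence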
KCNQ1 APC inh: blocks human KCNQ1 current in automated patch clamp; AID 624120; shares compounds with KCNQ1 block; actives 20% (n = 490); KCNQ1-CHO cells; calls only at 10 µM;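 active = KCNQ1 current drop exceeding 3 SD of negative control wells, seen in both duplicate runs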;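 also: steady state current during a 2 s step from -80 to +40 mV; negative values mean current inhibition and positive values mean potentiation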
KCNQ2 inh: selectivity of KCNQ1 inhibitors: inhibition of rat KCNQ2 channel. inhibition, % at 10 µM. KCNQ2 cells, FluxOR thallium flux fluorescence. shares compounds with KCNQ1 block. actives 71% (n = 1,600);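 active = mean percent inhibition of the KCNQ2 thallium signal more than 5 SD above the buffer-only control wells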;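 also: KCNQ2 expressed in CHO cells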
KCNQ1 KCNE1 spec: human KCNQ1/KCNE1 inhibition in KCNQ1 specificity screen | shares compounds with KCNQ1 block | KCNQ1/KCNE1 cells, FluxOR thallium flux fluorescence | inhibition, % at 10 µM | actives 77% (n = 1,600);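 active = mean percent inhibition of duplicate wells above the buffer-only control mean plus 3 SD of those controls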
KCNK9 block conf: human KCNK9 inhibitor confirmation; shares compounds with KCNK9 inh; HEK293 KCNK9 cells, FluxOR thallium flux fluorescence; inhibition, % at 10 µM; actives 43% (n = 4,900);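 active = thallium signal inhibited by more than 5 SD of the compound-free buffer control wells, on both duplicate plates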
Kir2-1 spec: mouse Kir2.1 off-target activity of KCNK9 modulators. shares compounds with KCNK9 inh. actives 4% (n = 4,900). inhibition, % at 10 µM. Kir2.1 cells, FluxOR thallium flux fluorescence;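 active = thallium signal drop more than 5 SD beyond the mean of the no-compound control wells, seen in both duplicate plates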;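 also: signal is fluorescence rise after thallium addition divided by baseline fluorescence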
Target sequence (P35561 whole entry, looked up): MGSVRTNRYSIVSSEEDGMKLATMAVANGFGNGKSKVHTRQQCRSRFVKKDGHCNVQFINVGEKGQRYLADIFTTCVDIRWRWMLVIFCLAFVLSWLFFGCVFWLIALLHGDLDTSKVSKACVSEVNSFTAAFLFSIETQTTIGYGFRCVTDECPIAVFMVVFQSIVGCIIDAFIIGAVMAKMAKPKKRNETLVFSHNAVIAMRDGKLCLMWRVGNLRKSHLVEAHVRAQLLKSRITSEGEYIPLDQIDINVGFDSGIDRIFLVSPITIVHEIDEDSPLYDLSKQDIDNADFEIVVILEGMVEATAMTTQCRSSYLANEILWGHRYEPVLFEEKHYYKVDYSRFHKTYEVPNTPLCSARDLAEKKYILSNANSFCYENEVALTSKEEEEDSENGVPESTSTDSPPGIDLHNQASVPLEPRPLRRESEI
KCNK9 uninduced: second counter-screen for KCNK9 modulators: effect in non-induced cells; shares compounds with KCNK9 inh; non-induced KCNK9-HEK293, FluxOR thallium flux; inhibition, % at 10 µM; actives 40% (n = 4,900);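 active = thallium signal drop beyond 5 SD of the untreated control mean, on both duplicate plates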
KCNK3 confirm: human KCNK3 channel inhibition, confirmation assay | shares compounds with KCNK3 block | actives 99% (n = 2,400) | ratio percent of control, % at 10 µM | CHO-KCNK3 thallium flux, FluxOR fluorescence; 0% buffer, 100% carvedilol maximal block | AID 651638;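 active = ratio percent of control, averaged over triplicates, above buffer control mean plus 5 SD, cut at about 64% in these data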;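 also: ratio is the fluorescence rise from min to max over baseline after thallium stimulus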
KCNK3 uninduced: activity in cells without induced KCNK3 expression | shares compounds with KCNK3 block | non-induced KCNK3 parental cells, FluxOR thallium flux; active compounds read low | thallium flux ratio (lower = more inhibition) at 10 µM | actives 40% (n = 2,400);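 active = thallium flux ratio, averaged over three wells, more than 5 SD below the buffer control mean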;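 also: host cells are CHO cells without KCNK3 induction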
Hits are given with their value. Only some compounds are listed: those with a hit (about 3.1% of all), similar ones and a draw of the others.

`O=c1nccc(SCc2ccc(Cl)cc2Cl)[nH]1` gave hERG protect inactive, KCNK9 inh inactive, KCNK3 block inactive, KCNQ1 act inactive and KCNQ1 block inactive.
For Cc1ccc2nc(-c3ccccc3)c(CN3CCSCC3)n2c1 the results were hERG protect inactive, KCNK9 inh inactive, KCNK3 block inactive, KCNQ1 act inactive and KCNQ1 block inactive.
`CC(C)=CCc1c(O)cc(O)c2c1OC(c1ccc(O)cc1)CC2=O` (configuration not stated) gave hERG protect inactive, KCNK9 inh -12, KCNK3 block -15, KCNQ1 act inactive, KCNQ1 block 9, KCNQ1 block val 130, CHO KCNQ1 ctr 0.35, KCNQ2 inh 108%, KCNQ1 KCNE1 spec active, KCNK9 block conf 48%, Kir2-1 spec inactive, KCNK9 uninduced inactive, KCNK3 confirm 139 and KCNK3 uninduced 0.11.
COc1ccc(NC(=O)c2sc3nc(C)nc(N4CCN(c5ccccn5)CC4)c3c2C)cc1Cl was read as hERG protect inactive, KCNK9 inh inactive, KCNK3 block -12.3, KCNQ1 act inactive, KCNQ1 block 9, KCNQ1 block val 97.5, CHO KCNQ1 ctr inactive, KCNQ1 APC inh inactive, KCNQ2 inh 88.0%, KCNQ1 KCNE1 spec 105.0%, KCNK3 confirm 118.0 and KCNK3 uninduced 0.154.
For CCOc1ccccc1NC(=O)C(OC(=O)c1cc(C)oc1C)c1ccccc1 (configuration not stated) the results were hERG protect inactive, KCNK9 inh -7.9, KCNK3 block inactive, KCNQ1 act inactive, KCNQ1 block 6, KCNQ1 block val 82, CHO KCNQ1 ctr 0.33, KCNQ2 inh 105%, KCNQ1 KCNE1 spec 86%, KCNK3 confirm 106 and KCNK3 uninduced inactive.
For Cc1cc(OCC(=O)Nc2ccccc2N2CCCC2)ccc1C(C)C the results were hERG protect inactive, KCNK9 inh inactive, KCNK3 block -9, KCNQ1 act inactive, KCNQ1 block 9, KCNQ1 block val 72.5, CHO KCNQ1 ctr inactive, KCNQ2 inh 82.3%, KCNQ1 KCNE1 spec 99.5%, KCNK3 confirm 111.7 and KCNK3 uninduced inactive.
Screening S=C(NCc1ccccc1)NC1CCCc2ccccc21 (configuration not stated) returned hERG protect inactive, KCNK9 inh inactive, KCNK3 block -13.4, KCNQ1 act inactive, KCNQ1 block 8, KCNQ1 block val inactive, CHO KCNQ1 ctr inactive, KCNQ2 inh 66.0%, KCNQ1 KCNE1 spec inactive, KCNK3 confirm 112.0 and KCNK3 uninduced inactive.
Screening COCCN(C(=O)c1ccc(C)o1)c1c(N)n(CC(C)C)c(=O)[nH]c1=O returned KCNK3 block inactive.
Screening COc1ccc(C(=O)N2CCCC(Nc3ccc(C)c(C)c3)C2)cc1F (configuration not stated) returned hERG protect inactive, KCNK9 inh inactive, KCNK3 block inactive, KCNQ1 act inactive and KCNQ1 block inactive.
Screening O=C(OCc1ccccn1)c1ccc(COc2ccc3ccccc3c2)o1 returned hERG protect inactive, KCNK9 inh -7.01, KCNK3 block -10.4, KCNQ1 act inactive, KCNQ1 block 8, KCNQ1 block val 148.5, CHO KCNQ1 ctr 0.347, KCNQ2 inh 121.0%, KCNQ1 KCNE1 spec active, KCNK3 confirm 122.3 and KCNK3 uninduced 0.146.
C[N+]1(CC(O)COCC2COc3ccccc3O2)CCOCC1 (configuration not stated) was read as hERG protect inactive, KCNK9 inh inactive, KCNK3 block inactive, KCNQ1 act inactive and KCNQ1 block inactive.
`CSc1ccc(-c2nc(O)c3cnccn23)cc1` gave hERG protect inactive, KCNK9 inh inactive, KCNK3 block inactive, KCNQ1 act inactive and KCNQ1 block inactive.
`Cc1cccc2nc(-c3cccnc3)c(NCCC(C)C)n12` gave hERG protect 4.9, KCNK9 inh -9.1, KCNK3 block -10, KCNQ1 act inactive, KCNQ1 block 11, KCNQ1 block val 139, CHO KCNQ1 ctr 0.37, KCNQ2 inh 119%, KCNQ1 KCNE1 spec 157%, KCNK9 block conf 37%, Kir2-1 spec inactive, KCNK9 uninduced 36%, KCNK3 confirm 141 and KCNK3 uninduced 0.13.
COc1ccc(NC(=O)c2ccccc2OCc2ccc(F)cc2)c(OC)c1 was read as hERG protect inactive, KCNK9 inh -12.1, KCNK3 block -10.9, KCNQ1 act inactive, KCNQ1 block 8, KCNQ1 block val 75.5, CHO KCNQ1 ctr inactive, KCNQ2 inh 84.7%, KCNQ1 KCNE1 spec 108.0%, KCNK9 block conf 72.5%, Kir2-1 spec inactive, KCNK9 uninduced 32.5%, KCNK3 confirm 108.3 and KCNK3 uninduced inactive.
O=c1c2ccccc2ncn1CCCSc1ccc(Cl)cc1 was read as hERG protect inactive, KCNK9 inh inactive, KCNK3 block inactive, KCNQ1 act inactive and KCNQ1 block inactive.

Bioassay records: PubChem, Johns Hopkins Ion Channel Center
